This note sets out measurements from ChEMBL document CHEMBL1134793, “Investigation of the selectivity of oxymorphone- and naltrexone-derived ligands via site-directed mutagenesis of opioid receptors: exploring the "address" recognition locus” (J Med Chem, 2001).

Molecules are shown by their SMILES. pKi: −log10 of the molar value.

Holding throughout (assay type): cell-based, HEK293
Assay [1] deals with Mu-type opioid receptor (Rattus norvegicus, UniProt P33535, K303E). Kind of assay: Displacement of [3H]- diprenorphine from mu-K303E-receptor expressed in HEK 293 cells.
Mu-type opioid receptor (Rattus norvegicus, UniProt P33535, K303E), sequence (P33535 whole entry K303E): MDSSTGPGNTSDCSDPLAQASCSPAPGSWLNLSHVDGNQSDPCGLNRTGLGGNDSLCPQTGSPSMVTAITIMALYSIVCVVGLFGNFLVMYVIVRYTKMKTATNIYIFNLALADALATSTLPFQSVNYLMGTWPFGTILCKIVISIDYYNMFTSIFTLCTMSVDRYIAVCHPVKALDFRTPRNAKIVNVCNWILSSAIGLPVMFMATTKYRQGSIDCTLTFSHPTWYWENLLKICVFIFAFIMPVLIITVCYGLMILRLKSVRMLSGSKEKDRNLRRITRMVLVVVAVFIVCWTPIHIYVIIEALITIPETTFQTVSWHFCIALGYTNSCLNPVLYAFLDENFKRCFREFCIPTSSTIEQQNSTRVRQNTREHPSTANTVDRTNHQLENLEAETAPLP
The target in assay [2] is Mu-type opioid receptor (Rattus norvegicus, UniProt P33535, W318A). Kind of assay: Displacement of [3H]- diprenorphine from mu-W318A-receptor expressed in HEK 293 cells.
Mu-type opioid receptor (Rattus norvegicus, UniProt P33535, W318A), sequence (P33535 whole entry W318A): as the sequence (P33535 whole entry K303E) above, with E303K, W318A counted along it
Assay [3] addresses Delta-type opioid receptor (Mus musculus, UniProt P32300). Kind of assay: Displacement of [3H]- diprenorphine from delta receptor expressed in HEK 293 cells. The gist of the method: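 HEK-293 cells transiently transfected with wild-type or mutant receptor cDNA by calcium phosphate were harvested 60-72 h later and suspended in 25 mM HEPES, pH 7.4. […] Nonspecific binding was defined with 1 μM NTI. Bound ligand was filtered on PEI-soaked GF/B and counted.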

The target in assay [4] is Delta-type opioid receptor (Mus musculus, UniProt P32300, W284E). Kind of assay: Displacement of [3H]- diprenorphine from delta-W284E-receptor expressed in HEK 293 cells. The gist of the method:
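HEK-293 cells transiently transfected with wild-type or mutant receptor cDNA by calcium phosphate were harvested 60-72 h later and suspended in 25 mM HEPES, pH 7.4. Nonspecific binding was defined with 1 μM NTI. Bound ligand was filtered on PEI-soaked GF/B and counted.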

Assay [5] addresses Kappa-type opioid receptor (Rattus norvegicus, UniProt P34975, E297A). Kind of assay: Displacement of [3H]diprenorphine from k-E297A-receptor expressed in HEK 293 cells.
Assay [6] addresses Kappa-type opioid receptor (Rattus norvegicus, UniProt P34975, Y312A). Kind of assay: Displacement of [3H]diprenorphine from k-Y312A-receptor expressed in HEK 293 cells.
Assay [7] deals with Kappa-type opioid receptor (Rattus norvegicus, UniProt P34975). Kind of assay: Displacement of [3H]diprenorphine from opioid receptor kappa 1 expressed in HEK 293 cells.
Kappa-type opioid receptor (Rattus norvegicus, UniProt P34975), sequence (P34975 whole entry): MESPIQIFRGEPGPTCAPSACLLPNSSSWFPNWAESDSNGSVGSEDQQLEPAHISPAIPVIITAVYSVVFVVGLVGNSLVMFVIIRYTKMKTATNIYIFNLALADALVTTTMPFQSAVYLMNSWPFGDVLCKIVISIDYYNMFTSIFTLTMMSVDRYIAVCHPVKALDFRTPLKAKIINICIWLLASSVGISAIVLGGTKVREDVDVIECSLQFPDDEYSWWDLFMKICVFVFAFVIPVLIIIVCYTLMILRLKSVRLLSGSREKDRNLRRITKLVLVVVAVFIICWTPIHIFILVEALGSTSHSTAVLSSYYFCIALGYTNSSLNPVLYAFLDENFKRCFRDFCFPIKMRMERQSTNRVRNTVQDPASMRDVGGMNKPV
Assay [8] addresses Mu-type opioid receptor (Rattus norvegicus, UniProt P33535). Kind of assay: Displacement of [3H]- diprenorphine from mu-receptor expressed in HEK 293 cells.

Delta-type opioid receptor (Mus musculus, UniProt P32300), sequence (P32300 whole entry): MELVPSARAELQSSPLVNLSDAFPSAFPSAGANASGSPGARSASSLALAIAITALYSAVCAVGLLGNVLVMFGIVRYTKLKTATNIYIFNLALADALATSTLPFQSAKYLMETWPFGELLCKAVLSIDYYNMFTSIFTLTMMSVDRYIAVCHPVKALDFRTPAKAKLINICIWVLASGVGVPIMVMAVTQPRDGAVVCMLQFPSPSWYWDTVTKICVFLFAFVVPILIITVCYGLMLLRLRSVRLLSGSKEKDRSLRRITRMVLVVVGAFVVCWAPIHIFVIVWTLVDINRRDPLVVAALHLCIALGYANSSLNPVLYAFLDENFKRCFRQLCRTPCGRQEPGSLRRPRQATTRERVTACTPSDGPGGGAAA
Kappa-type opioid receptor (Rattus norvegicus, UniProt P34975, Y312A), sequence (P34975 whole entry Y312A): as the sequence (P34975 whole entry) above, with Y312A counted along it
Kappa-type opioid receptor (Rattus norvegicus, UniProt P34975, E297A), sequence (P34975 whole entry E297A): as the sequence (P34975 whole entry) above, with E297A counted along it
Delta-type opioid receptor (Mus musculus, UniProt P32300, W284E), sequence (P32300 whole entry W284E): as the sequence (P32300 whole entry) above, with W284E counted along it
Mu-type opioid receptor (Rattus norvegicus, UniProt P33535), sequence (P33535 whole entry): as the sequence (P33535 whole entry K303E) above, with E303K counted along it

Take `N=C(N)Nc1ccc2[nH]c3c(c2c1)C[C@@]1(O)[C@H]2Cc4ccc(O)c5c4[C@@]1(CCN2CC1CC1)[C@H]3O5` [GUANIDINONALTRINDOLE]: the pKi at Mu-type opioid receptor [1] was 10.05; at Mu-type opioid receptor [2], 9.30; in assay [3], 7.34; in assay [4] it was 8.96; in assay [5], 8.41; in assay [6] it was 10.52.
In the case of `Oc1ccc2c3c1O[C@H]1c4[nH]c5ccccc5c4C[C@@]4(O)[C@@H](C2)N(CC2CC2)CC[C@]314` [NALTRINDOLE], the pKi in assay [3] was 9.72; in assay [4] it was 8.74; in assay [5], 7.38; in assay [7], 7.59; in assay [6], 8.91.
`Oc1ccc2c3c1O[C@H]1c4[nH]c5c(c4C[C@@]4(O)[C@@H](C2)N(CC2CC2)CC[C@]314)C[C@@]1(O)[C@H]2Cc3ccc(O)c4c3[C@@]1(CCN2CC1CC1)[C@H]5O4` [NORBINALTORPHIMINE]: the negative-log Ki (pKi) in assay [7] is 10.15; in assay [6], 8.86.
`CN1CC[C@]23c4c5ccc(O)c4O[C@H]2C(=O)C2(Cc4ccccc4C2)C[C@@]3(O)[C@H]1C5` [SPIROINDANYLOXYMORPHONE]: the pKi on Mu-type opioid receptor [1] was 6.81; on Mu-type opioid receptor [2], 8.41; at Mu-type opioid receptor [8], 7.05; in assay [3] it was 8.39; in assay [4], 7.33; in assay [5], 6.53. For the same molecule, the pKi was 6.31 in assay [7] and 7.26 in assay [6].
